ChEMBL document CHEMBL3526140, “Prediction of human intestinal absorption of the prodrug temocapril by in situ single-pass perfusion using rat intestine with modified hydrolase activity” (Drug Metab Dispos, 2011)

What was measured:
Jejunum [1] = test: Drug uptake in Wistar rat jejunum lumen assessed as rate of drug appearance at 100 uM by in-situ single-pass perfusion method; format: ADME, tissue-based; conditions: in vivo
How it was run: (§1)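 Rats fasted 18–24 h, anesthetized with intraperitoneal pentobarbital. Isolated cannulated jejunal segment kept at 37°C in Krebs–Henseleit buffer with 3% BSA and 10 mM glucose. Vascular perfusion with Krebs–Henseleit (pH 7.4) at 2.5 ml/min. Lumen perfused at 0.2 ml/min with phosphate buffer (pH 5.4, 6.4 or 7.4) containing 100 µM drug plus FD-4. Luminal and vascular samples assayed by HPLC (UV 258 nm). Parameters normalized to 10 cm intestine. Mean ± S.D., n = 3–6.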

Jejunum [2] = test: Drug uptake in Wistar rat jejunum blood vessel assessed as rate of drug appearance at 100 uM at pH 6.4 by in-situ single-pass perfusion method; format: ADME, tissue-based; conditions: in vivo, pH 6.4, 100 µM; how it was run: as §1
Jejunum [3] = test: Intracellular drug level in Wistar rat jejunum at 100 uM at pH 6.4 by in-situ single-pass perfusion method; format: ADME, tissue-based; conditions: in vivo; how it was run: as §1
Jejunum [4] = test: Drug uptake in Wistar rat jejunum blood vessel assessed as rate of drug appearance at 100 uM by in-situ single-pass perfusion method; format: ADME, tissue-based; conditions: in vivo; how it was run: as §1
[5] = Partition coefficient, log P between n-octanol and phosphate buffer at pH 7.4; format: physicochemical
Jejunum [6] = test: Apparent absorption clearance in Wistar rat jejunum at 100 uM at pH 6.4 by in-situ single-pass perfusion method; format: ADME, tissue-based; conditions: in vivo; how it was run: as §1

A Drug uptake (Jejunum [1]) of 2.25 nmol/min, a Drug uptake (Jejunum [2]) of 0.193 nmol/min and a Drug uptake (Jejunum [3]) of 2.99 nmol/g were found for O=C(O)CN1C[C@@H](c2cccs2)SC[C@H](N[C@@H](CCc2ccccc2)C(=O)O)C1=O [TEMOCAPRILAT] in this work. For the same compound, the Drug uptake (Jejunum [4]) was 1.22 nmol/min, the logD [5] was 2.5 and the “CL(app)” value (Jejunum [6]) was 1.87 µL/min.
